TAAR1 ag: human TAAR1 agonism | Q96RJ0 | CHO RD-HGA16 TAAR1, Fluo-8 calcium fluorescence; vehicle wells 0%, saturating PEA agonist 100% | activation, % at 3 µM | 360,000 compounds, 0.99% hits | AID 624467;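 active = activation above the mean activation of all test compounds in the run plus 3 SD, cut at about 38% in these data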
Target sequence (Q96RJ0 whole entry, looked up): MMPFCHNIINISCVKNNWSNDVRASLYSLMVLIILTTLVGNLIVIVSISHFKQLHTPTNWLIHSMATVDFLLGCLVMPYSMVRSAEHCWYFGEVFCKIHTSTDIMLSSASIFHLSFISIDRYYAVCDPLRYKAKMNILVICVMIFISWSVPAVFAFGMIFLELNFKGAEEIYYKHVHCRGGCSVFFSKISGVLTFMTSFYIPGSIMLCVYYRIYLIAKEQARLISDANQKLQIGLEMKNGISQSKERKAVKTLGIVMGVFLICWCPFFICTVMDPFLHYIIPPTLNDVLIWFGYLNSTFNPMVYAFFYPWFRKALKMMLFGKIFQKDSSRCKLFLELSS
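test system = CHO RD-HGA16 cells carrying human TAAR1 plus Gα16 | schedule = 17-24 h seeding, 75 min 37 °C dye, 30 min RT | compound dosing = 3 µM single concentration | control set = DMSO and PEA EC100 | replicates = n 1 | signal = Fluo-8 fluorescence, 5 s baseline then 140 s kinetic read | measure = percent activation vs PEA EC100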
CHO parental Ca: counter-screen: ATP calcium response change in parental CHO cells. 330,000 compounds, 0.63% hits. parental CHO-K1, ATP-induced calcium, Fluo-8 fluorescence. inhibition, % at 5.6 µM;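 active = inhibition above that plate's mean sample inhibition plus 3 SD, cut at about 26% in these data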;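 also: 0% = ATP-challenged DMSO wells and 100% = DMSO wells without ATP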
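Assay system: parental CHO cells; Read-out basis: percent inhibition of ATP-evoked calcium rise, normalized to controls; Benchmarks: ATP and no-ATP DMSO wells; Compound dosing: single nominal dose of 5.6 µM per compound; Signal: Fluo-8 calcium dye fluorescence; Also added: ATP as calcium-mobilizing challenge; Repeats: singlicate.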
TAAR1 antagonist: antagonists of human TAAR1. inhibition, % at 3 µM. 360,000 compounds, 1.5% hits. AID 624466. CHO RD-HGA16 TAAR1, Fluo-8 calcium fluorescence, antagonist. Q96RJ0;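 active = inhibition above a per-plate cutoff, the mean inhibition of test compounds on that plate plus 3 SD, cut at about 49% in these data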;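 also: 0% = DMSO plus EC80 beta-PEA response and 100% = DMSO alone without agonist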
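test system = CHO RD-HGA16 cells bearing hTAAR1 | replication = singlicate | controls = DMSO-only wells and EC80 β-PEA-stimulated wells | reagent = EC80 β-phenethylamine stimulus | read-out basis = percent inhibition of PEA-evoked calcium signal, max/basal emission ratio | schedule = seeding 17-24 h prior, 75-min 37 °C, 30-min RT dye loading | signal = kinetic Fluo-8 calcium fluorescence measurement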
OX1R antag-1: blocks the human orexin 1 receptor | CHO/OX1R cells, Fluo-8 calcium fluorescence, orexin A | inhibition, % at 5 µM | 330,000 compounds, 0.43% hits;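 active = inhibition above its plate's threshold, mean inhibition of all tested compounds on the plate plus 3 SD, cut at about 37% in these data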;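 also: 0% = orexin A challenge wells and 100% = SB-334867-A antagonist wells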
OX1R antag-2: antagonists of human orexin 1 receptor (OX1R) | AID 485270 | inhibition, % at 6.6 µM | 330,000 compounds, 1.8% hits | OX1R-expressing cells, FRET antagonist read-out; in the data active = inhibition mostly above about 38%, no sharp cut-off; inactive = mostly below about 40%;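 also: 0% = agonist challenge alone and 100% = reference antagonist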
NTR1 agonist: NTR1 (human) agonism; P30989; NTR1-U2OS beta-arrestin-GFP spot imaging, agonist mode; activation, % at 20 µM; 330,000 compounds, 0.17% hits; AID 493036;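 active = activation at or above 40% of the spot to cytoplasm intensity ratio, with at least 20 cells analyzed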;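 also: 0% = DMSO without peptide and 100% = 100 nM NTR1 peptide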
Numbers without * were called inactive. Rows were chosen to be rich in hits. Some 4% of all compounds tested hit in one or more screens of this group.

Screening COCCCn1c(C(=O)NCCN2CCOCC2)cc2c(=O)n3ccccc3nc21 returned TAAR1 ag 1, CHO parental Ca -6, TAAR1 antagonist 4, OX1R antag-1 -18, OX1R antag-2 52 and NTR1 agonist 1.
For CC(=O)c1cccc(NC(=O)c2ccccc2N(Cc2ccccc2)S(C)(=O)=O)c1 the results were TAAR1 ag 4, CHO parental Ca -8, TAAR1 antagonist -14, OX1R antag-1 -14, OX1R antag-2 11 and NTR1 agonist -1.
For CN(C)S(=O)(=O)c1cccc(COC(=O)Cc2c(F)cccc2Cl)c1 the results were TAAR1 ag 2, CHO parental Ca 45*, TAAR1 antagonist 20, OX1R antag-1 -14, OX1R antag-2 32 and NTR1 agonist 2.
Screening O=C(C(=O)N1CCC(CNS(=O)(=O)c2cc(C(F)(F)F)cc(C(F)(F)F)c2)CC1)c1cccs1 returned TAAR1 ag -2 and TAAR1 antagonist -11.
For CN1CCN(c2ncnc3c2[nH]c2ccc(F)cc23)CC1 the results were TAAR1 ag 10, CHO parental Ca -11, TAAR1 antagonist 10, OX1R antag-1 -15, OX1R antag-2 8 and NTR1 agonist 0.
`CCCCC(=O)N(C)c1c(CC)nc2c(OCCC)cccn12` gave TAAR1 ag -1 and TAAR1 antagonist -23.
Cc1cc(O)ccc1-c1cc(C(=O)NCc2ccc(F)cc2)[nH]n1 was read as TAAR1 ag 49* and TAAR1 antagonist 32.
Screening O=C(Cc1ccc(Cl)cc1)Nc1ccc(SC(F)F)cc1 returned TAAR1 ag 3, CHO parental Ca 18, TAAR1 antagonist 55*, OX1R antag-1 4, OX1R antag-2 -2 and NTR1 agonist 6.
Cc1cc(C)cc(-n2cccc2/C=C2/C(=N)N3C(=NC2=O)SN=C3S(C)(=O)=O)c1 was read as TAAR1 ag 0, CHO parental Ca -1, TAAR1 antagonist 30, OX1R antag-1 -5, OX1R antag-2 51* and NTR1 agonist -1.
For O=C(COC(=O)CSc1ccccc1)NNC(=O)c1ccc([N+](=O)[O-])cc1 the results were TAAR1 ag 0, CHO parental Ca -5, TAAR1 antagonist -2, OX1R antag-1 -10, OX1R antag-2 47 and NTR1 agonist -1.
Screening CN(C)c1ccc(C(=O)/C=C/c2ccc(Br)cc2)cc1 returned TAAR1 ag 2, CHO parental Ca -18, TAAR1 antagonist -14, OX1R antag-1 -29, OX1R antag-2 17 and NTR1 agonist 0.
CCOC(=O)c1c(CSc2ccccc2)oc2ccc(O)cc12 was read as TAAR1 ag -1, CHO parental Ca 26*, TAAR1 antagonist 10, OX1R antag-1 -1, OX1R antag-2 24 and NTR1 agonist 12.
Screening O=C1C2CC=C(Cl)CC2C(=O)N1CCCCCCN1C(=O)C2CC=C(Cl)CC2C1=O (stereo not given) returned TAAR1 ag 41*, CHO parental Ca -12, TAAR1 antagonist 22, OX1R antag-1 1, OX1R antag-2 24 and NTR1 agonist 0.
Screening COc1ccc(NC(=O)CSc2nnc(C)n2N)cc1S(=O)(=O)N1CCCCC1 returned TAAR1 ag 1, CHO parental Ca -2, TAAR1 antagonist -14, OX1R antag-1 -13, OX1R antag-2 8 and NTR1 agonist -2.
O=c1c2ccccc2ncn1-c1ccc([N+](=O)[O-])cc1[N+](=O)[O-] was read as TAAR1 ag 12, CHO parental Ca 18, TAAR1 antagonist -2, OX1R antag-1 -11, OX1R antag-2 58* and NTR1 agonist 0.
Screening CC(=O)c1cn(CCOc2ccccc2C)c2ccccc12 returned TAAR1 ag 10, CHO parental Ca 41*, TAAR1 antagonist 27, OX1R antag-1 22, OX1R antag-2 37 and NTR1 agonist 5.
For Cc1ccc2c(c1)C1CN(C)CCC1N2Sc1ccccc1[N+](=O)[O-] (stereo not given) the results were TAAR1 ag 40*, CHO parental Ca -9, TAAR1 antagonist -2, OX1R antag-1 -21, OX1R antag-2 1 and NTR1 agonist 9.
